What was measured:
[1] = Cytotoxicity against human MT4 cells assessed as induction of cell death by MTT method; format: cell-based
Method in brief: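 Mock-infected MT-4 cells exposed to a range of drug concentrations. Viability read by MTT colorimetry at day 5. […] Top concentration was limited where compound precipitated in the culture medium. Means of at least two experiments.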

[2] = test system: Human immunodeficiency virus 1; test: Antiviral activity against HIV-1 harboring NNTRI-resistant reverse transcriptase K103N mutant infected in human MT4 cells assessed as inhibition of virus-induced cytopathic effect by MTT method; format: functional, organism-based; conditions: Human immunodeficiency virus 1, MT4
[3] = test system: Human immunodeficiency virus 1; test: Fold resistance, ratio of EC50 for HIV-1 harboring NNTRI-resistant reverse transcriptase Y181C mutant infected in human MT4 cells to EC50 for wild type HIV-1 NL4-3 infected in human MT4 cells; format: functional
Method in brief: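 MT-4 cells infected with HIV-1 mutant (K103N or Y181C) or wild-type NL4-3, with drug present. […] Fold resistance is the mutant EC50 divided by the wild-type NL4-3 EC50. EC50 values are means of at least two experiments.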

[4] = test system: Human immunodeficiency virus 1; test: Antiviral activity against wild type HIV-1 NL4-3 infected in human MT4 cells assessed as inhibition of virus-induced cytopathic effect by MTT method; format: functional, organism-based; conditions: Human immunodeficiency virus 1, NL4-3, MT4
Method in brief: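 MT-4 lymphoid cells infected with wild-type HIV-1 NL4-3 while exposed to a range of drug concentrations. Viable cells counted by tetrazolium (MTT) colorimetry at day 5 post-infection. Means of at least two experiments.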

[5] = test system: Human immunodeficiency virus 1; test: Antiviral activity against HIV-1 harboring NNTRI-resistant reverse transcriptase Y188L mutant infected in human MT4 cells assessed as inhibition of virus-induced cytopathic effect by MTT method; format: functional, organism-based; conditions: Human immunodeficiency virus 1, MT4
Method in brief: (§1)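 MT-4 lymphoid cells infected with HIV-1 carrying RT K103N, Y181C or Y188L, with a range of drug concentrations present. Viable cells counted by MTT colorimetric assay at day 5 post-infection. […] Highest concentration tested was limited by precipitation in culture medium. Means of at least two experiments.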

[6] = test system: Human immunodeficiency virus 1; test: Fold resistance, ratio of EC50 for HIV-1 harboring NNTRI-resistant reverse transcriptase K103N mutant infected in human MT4 cells to EC50 for wild type HIV-1 NL4-3 infected in human MT4 cells; format: functional
[7] = Selectivity index, ratio of CC50 for human MT4 cells to EC50 for wild type HIV-1 NL4-3 infected in human MT4 cells; format: toxicity, cell-based; conditions: read-out: Ratio CC50/EC50
Method in brief: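 Ratio of CC50 to EC50, both from MTT readings in MT-4 cells at day 5. CC50 was taken in mock-infected cells and EC50 in cells infected with wild-type NL4-3. Values are means of at least two experiments.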

[8] = test system: Human immunodeficiency virus 1; test: Antiviral activity against HIV-1 harboring NNTRI-resistant reverse transcriptase Y181C mutant infected in human MT4 cells assessed as inhibition of virus-induced cytopathic effect by MTT method; format: functional, organism-based; conditions: Human immunodeficiency virus 1, MT4; method in brief: as §1
[9] = molecular target: Human immunodeficiency virus type 1 reverse transcriptase (Human immunodeficiency virus 1) (UniProt Q72547)
[10] = test system: Human immunodeficiency virus type 1 reverse transcriptase (Human immunodeficiency virus 1), Q72547 [K103N]
[11] = test system: Human immunodeficiency virus type 1 reverse transcriptase (Human immunodeficiency virus 1), Q72547 [L100I]

SMILES	CC50 [1]	EC50 [2]	Ratio EC50 [3]	EC50 [4]	EC50 [5]	Ratio EC50 [6]	selectivity ratio [7]	EC50 [8]	pID50 [9]	ID50 [9]	ID50 [10]	ID50 [11]
CC(C)Sc1nc(Cc2c(F)cccc2Cl)cc(=O)[nH]1	> 80000 nM	39200 nM	47	380 nM	> 80000 nM	103	> 210	17800 nM	–	–	–	–
CCC(C)Sc1nc(Cc2c(F)cccc2Cl)cc(=O)[nH]1 (centres undefined)	> 76000 nM	25200 nM	52	160 nM	> 76000 nM	157	> 475	8300 nM	–	–	–	–
CCCCSc1nc(Cc2c(F)cccc2Cl)cc(=O)[nH]1	> 76000 nM	29200 nM	58	290 nM	> 76000 nM	101	> 262	16700 nM	–	–	–	–
O=c1cc(Cc2c(F)cccc2Cl)nc(SC2CCCC2)[nH]1	> 74000 nM	42100 nM	122	150 nM	> 74000 nM	281	> 493	18300 nM	–	–	–	–
Cc1c(Cc2c(F)cccc2Cl)nc(SC(C)C)[nH]c1=O	> 76000 nM	10600 nM	70	120 nM	> 76000 nM	88	> 633	8400 nM	–	–	–	–
CCCSc1nc(Cc2c(F)cccc2Cl)c(C)c(=O)[nH]1	> 76000 nM	9200 nM	27	86 nM	> 76000 nM	107	> 884	2300 nM	–	–	–	–
CCC(C)Sc1nc(Cc2c(F)cccc2Cl)c(C)c(=O)[nH]1 (centres undefined)	> 73000 nM	5400 nM	111	47 nM	> 73000 nM	115	> 1550	5200 nM	–	–	–	–
CCCCSc1nc(Cc2c(F)cccc2Cl)c(C)c(=O)[nH]1	> 73000 nM	20000 nM	21	110 nM	> 73000 nM	182	> 664	2300 nM	–	–	–	–
Cc1c(Cc2c(F)cccc2Cl)nc(SC2CCCC2)[nH]c1=O	> 71000 nM	> 71000 nM	–	180 nM	> 71000 nM	–	> 394	> 71000 nM	–	–	–	–
Cc1c([C@H](C)c2c(F)cccc2Cl)nc(SC(C)C)[nH]c1=O	> 23500 nM	10 nM	–	0.03 nM	350 nM	–	–	150 nM	–	–	–	–
Cc1c([C@@H](C)c2c(F)cccc2Cl)nc(SC(C)C)[nH]c1=O	> 36900 nM	> 36900 nM	–	220 nM	> 36900 nM	–	–	> 36900 nM	–	–	–	–
Cc1c([C@@H](C)c2c(F)cccc2F)nc(SC2CCCC2)[nH]c1=O	–	–	–	–	–	–	–	–	6	–	–	–
Cc1c([C@H](C)c2c(F)cccc2F)nc(SC2CCCC2)[nH]c1=O	–	–	–	–	–	–	–	–	8.1	–	–	–
Cc1c(C(C)c2c(F)cccc2Cl)nc(SC(C)C)[nH]c1=O (racemic)	> 15000 nM	140 nM	–	0.04 nM	3400 nM	–	–	250 nM	–	–	–	–
CCC(C)Sc1nc(C(C)c2c(F)cccc2Cl)c(C)c(=O)[nH]1 (racemic)	> 1500 nM	320 nM	–	0.3 nM	> 1500 nM	–	–	390 nM	–	–	–	–
CCc1c(C(C)c2c(F)cccc2Cl)nc(SC(C)C)[nH]c1=O (racemic)	> 3000 nM	> 3000 nM	–	960 nM	> 3000 nM	–	> 3	> 3000 nM	–	48 nM	2600 nM	1100 nM
CCCSc1nc(C(C)c2c(F)cccc2Cl)c(CC)c(=O)[nH]1 (racemic)	> 3000 nM	> 3000 nM	–	28 nM	> 3000 nM	–	> 107	> 3000 nM	–	10 nM	2600 nM	230 nM

SMILES	CC50 [1]	EC50 [2]	Ratio EC50 [3]	EC50 [4]	EC50 [5]	Ratio EC50 [6]	selectivity ratio [7]	EC50 [8]	pID50 [9]	ID50 [9]	ID50 [10]	ID50 [11]
CCc1c(C(C)c2c(F)cccc2Cl)nc(SC(C)CC)[nH]c1=O (racemic)	> 3000 nM	> 3000 nM	–	270 nM	> 3000 nM	–	> 11	> 3000 nM	–	8 nM	2400 nM	400 nM
CCCCSc1nc(C(C)c2c(F)cccc2Cl)c(CC)c(=O)[nH]1 (racemic)	> 3000 nM	> 3000 nM	–	64 nM	> 3000 nM	–	> 47	> 3000 nM	–	22 nM	2300 nM	330 nM
CCc1c(C(C)c2c(F)cccc2Cl)nc(SC2CCCC2)[nH]c1=O (racemic)	> 3000 nM	> 3000 nM	–	> 3000 nM	> 3000 nM	–	–	> 3000 nM	–	24 nM	1800 nM	530 nM
CCC(c1nc(SC(C)C)[nH]c(=O)c1C)c1c(F)cccc1Cl (racemic)	> 3000 nM	> 3000 nM	–	84 nM	> 3000 nM	–	> 36	> 3000 nM	–	6 nM	420 nM	120 nM
CCC(C)Sc1nc(C(CC)c2c(F)cccc2Cl)c(C)c(=O)[nH]1 (racemic)	> 3000 nM	> 3000 nM	–	54 nM	> 3000 nM	–	> 56	> 3000 nM	–	2 nM	450 nM	120 nM
CCCCSc1nc(C(CC)c2c(F)cccc2Cl)c(C)c(=O)[nH]1 (racemic)	> 3000 nM	> 3000 nM	–	110 nM	> 3000 nM	–	> 27	> 3000 nM	–	3 nM	1000 nM	260 nM
CCC(c1nc(SC2CCCC2)[nH]c(=O)c1C)c1c(F)cccc1Cl (racemic)	> 3000 nM	> 3000 nM	–	580 nM	> 3000 nM	–	> 5	> 3000 nM	–	4 nM	340 nM	68 nM
CCCSc1nc(C(C)c2c(F)cccc2F)c(C)c(=O)[nH]1 (racemic)	> 3000 nM	> 3000 nM	–	28 nM	> 3000 nM	–	> 107	> 3000 nM	–	1 nM	380 nM	230 nM
CCc1c(C(C)c2c(F)cccc2F)nc(SC(C)C)[nH]c1=O (racemic)	> 3000 nM	> 3000 nM	–	89 nM	> 3000 nM	–	> 34	> 3000 nM	–	12 nM	830 nM	27200 nM
CCCSc1nc(C(C)c2c(F)cccc2F)c(CC)c(=O)[nH]1 (racemic)	> 3000 nM	> 3000 nM	–	240 nM	> 3000 nM	–	> 12	> 3000 nM	–	3 nM	430 nM	270 nM
CCc1c(C(C)c2c(F)cccc2F)nc(SC(C)CC)[nH]c1=O (racemic)	> 3000 nM	> 3000 nM	–	140 nM	> 3000 nM	–	> 21	> 3000 nM	–	11 nM	450 nM	110 nM
CCCCSc1nc(C(CC)c2c(F)cccc2F)c(C)c(=O)[nH]1 (racemic)	> 3000 nM	> 3000 nM	–	23 nM	> 3000 nM	–	> 130	> 3000 nM	–	3 nM	280 nM	230 nM
CCCCSc1nc(O)c(C)c(C(C)c2c(F)cccc2F)n1 (racemic)	> 3000 nM	> 3000 nM	–	50 nM	> 3000 nM	–	> 60	> 3000 nM	–	3 nM	450 nM	230 nM
Cc1c(C(C)c2c(F)cccc2F)nc(SC(C)C)[nH]c1=O (racemic)	> 3000 nM	–	–	–	–	–	> 3000	–	–	–	–	–
O=C1Nc2ccc(Cl)cc2[C@@](C#CC2CC2)(C(F)(F)F)O1 [EFAVIRENZ]	> 3000 nM	–	–	–	1970 nM	–	–	13 nM	–	–	–	–
Cc1ccnc2c1NC(=O)c1cccnc1N2C1CC1 [NEVIRAPINE]	> 7000 nM	–	–	–	> 7000 nM	–	–	> 7000 nM	–	–	–	–

Reference: ChEMBL document CHEMBL3286172, “Exploring the role of 2-chloro-6-fluoro substitution in 2-alkylthio-6-benzyl-5-alkylpyrimidin-4(3H)-ones: effects in HIV-1-infected cells and in HIV-1 reverse transcriptase enzymes” (J Med Chem, 2014)
